ChEMBL document CHEMBL4145524, “Chemoenzymatically synthesized GM3 analogues as potential therapeutic agents to recover nervous functionality after injury by inducing neurite outgrowth” (2018)
Active and inactive are the calls of the source. The calls are words filed in the database; no cut-off is given here.

How the values were obtained:
PC-12 [1] = test: Induction of neuritogenesis in NGF-induced rat PC12 cells assessed as neurite bearing cells at 10 uM cotreated with 25 ng/ml NGF after 72 hrs by inverted microscopic analysis relative to control; assay type: functional
How it was run: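 PC12 cells plated on poly-L-lysine-coated wells at 2×10^4/well, switched to DMEM with 1% horse serum and 0.5% FBS for 24 h, then given compound together with NGF 25 ng/ml for 72 h. Inverted microscopy. Percentage of cells bearing at least one neurite twice the cell-body diameter, over ≥200 cells per sample; mean ± S.D., at least three experiments.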

PC-12 [2] = test: Induction of neuritogenesis in rat PC12 cells assessed as neurite bearing cells at 10 uM after 72 hrs by inverted microscopic analysis relative to control; assay type: functional
How it was run: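 PC12 cells (ATCC; grown in DMEM, 10% heat-inactivated horse serum, 5% FBS, 37 °C, 5% CO2) seeded at 2×10^4/well on poly-L-lysine, attached 24 h, then 24 h in low-serum DMEM (1% horse serum, 0.5% FBS). Compound at 10 μM for 72 h, no NGF. Score cells with at least one neurite ≥2× cell-body diameter, ≥200 cells/sample; mean ± S.D., ≥3 repeats.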

CCCCCCCCCCCCC/C=C/[C@@H](O)[C@H](CO[C@@H]1O[C@H](CO[C@]2(C(=O)O)C[C@H](O)[C@@H](NC(C)=O)[C@H]([C@@H](O)[C@H](O)CO)O2)[C@@H](O)[C@H](O)[C@H]1O)NC(=O)CCCCCCCCCCCCCCCCC
Activity (PC-12 [1]): inactive
Activity (PC-12 [2]): inactive

CCCCCCCCCCCCC/C=C/[C@@H](O)[C@H](CO[C@@H]1O[C@H](CO)[C@@H](O[C@@H]2O[C@H](CO)[C@H](O)[C@H](O[C@]3(C(=O)O)C[C@H](O)[C@@H](NC(=O)CCl)[C@H]([C@@H](O)[C@H](O)CO)O3)[C@H]2O)[C@H](O)[C@H]1O)NC(=O)CCCCCCCCCCCCCCCCC
Activity (PC-12 [1]): inactive
Activity (PC-12 [2]): 8%

CCCCCCCCCCCCC/C=C/[C@@H](O)[C@H](CO[C@@H]1O[C@H](CO)[C@H](O)[C@H](O[C@]2(C(=O)O)C[C@H](O)[C@@H](NC(C)=O)[C@H]([C@@H](O)[C@H](O)CO)O2)[C@H]1O)NC(=O)CCCCCCCCCCCCCCCCC
Activity (PC-12 [1]): inactive
Activity (PC-12 [2]): inactive

CCCCCCCCCCCCC/C=C/[C@@H](O)[C@@H](N)CO[C@@H]1O[C@H](CO)[C@H](O)[C@H](O[C@]2(C(=O)O)C[C@H](O)[C@@H](NC(C)=O)[C@H]([C@@H](O)[C@H](O)CO)O2)[C@H]1O
Activity (PC-12 [1]): Active
Activity (PC-12 [2]): 6%

CCCCCCCCCCCCC/C=C/[C@@H](O)[C@@H](N)CO[C@@H]1O[C@H](CO[C@]2(C(=O)O)C[C@H](O)[C@@H](NC(C)=O)[C@H]([C@@H](O)[C@H](O)CO)O2)[C@@H](O)[C@H](O)[C@H]1O
Activity (PC-12 [1]): >30%
Activity (PC-12 [2]): 26%

CCCCCCCCCCCCC/C=C/[C@@H](O)[C@@H](N)CO[C@@H]1O[C@H](CO[C@]2(C(=O)O)C[C@H](O)[C@@H](NC(C)=O)[C@H]([C@@H](O)[C@H](O)CO)O2)[C@H](O)[C@H](O)[C@H]1O
Activity (PC-12 [1]): inactive
Activity (PC-12 [2]): 9%

CCCCCCCCCCCCC/C=C/[C@@H](O)[C@H](CO[C@@H]1O[C@H](CO[C@]2(C(=O)O)C[C@H](O)[C@@H](NC(C)=O)[C@H]([C@@H](O)[C@H](O)CO)O2)[C@H](O)[C@H](O)[C@H]1O)NC(=O)CCCCCCCCCCCCCCCCC
Activity (PC-12 [1]): inactive
Activity (PC-12 [2]): inactive
